# Assay outcomes as filed in PubChem BioAssay.
# The list is not random: actives were taken first. Their share in the collection is about 11%.
# M1 antagonist = antagonists of rat M1 muscarinic receptor; P08482; CHO-M1 cells, Fluo-4 calcium, ACh EC80 antagonist mode; hits give low values; B-score at 10 µM; 64,000 compounds, 3.4% hits;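 active = calcium fluorescence response, raw or row-and-column corrected B-score, differing from the plate sample mean either way at a set confidence level, mostly lower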
# M1 agonist = activates the M1 muscarinic receptor | CHO-M1 cells, Fluo-4 calcium fluorescence, agonist mode; hits give high values | B-score at 10 µM | 64,000 compounds, 3% hits | AID 626;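 active = fluorescence rise, raw or as B-score row- and column-corrected plate score, outside the 99.7% band of its plate's samples, either direction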
# D1 allo mod = allosteric modulators of human D1 dopamine receptor; 58,000 compounds, 5.9% hits; HEK293 D1, CRE-luciferase, dopamine EC30 potentiation; actives deviate in either direction; P21728; B-score at 10 µM; AID 641;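 active = luminescence count or its row- and column-corrected plate score outside the 99.7% band of the plate's sample wells, on either side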
# S1P1 ag pot = S1P1 (human) agonism or agonism potentiation; P21453; S1P1 CRE-bla cells, forskolin, beta-lactamase FRET, potentiator mode; S1P1 agonist co-added at EC20, 2 nM; 100% = saturating reference agonist, 0% = basal; activation, % at 9.5 µM; 56,000 compounds, 0.57% hits; AID 449;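 active = activation above a cutoff set at the mean activation of all tested compounds plus 3 SD, cut at about 54% in these data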;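 note: forskolin at 4 µM as EC80 and the EC20 agonist is SEW2871; 100% = SEW2871 at its EC100 plus forskolin at EC80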
# S1P3 ag = S1P3 (human) receptor agonism; S1P3 NFAT-BLA reporter cells, FRET ratio; relative to 1 µM S1P, basal subtracted; activation, % at 4.5 µM; 60,000 compounds, 0.1% hits; AID 373;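 active = activation above the screen-wide mean plus 3 SD, cut at about 4.5% in these data, passing the limit was not always enough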
#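 Measure – % activation relative to 1 µM S1P (100%), per plate · System – stable CHO line with human S1P3, Gα16, NFAT-BLA reporter · Timing – cells plated overnight, compound 4 h 37 °C, substrate 2 h RT · Technique – fluorescent BLA substrate, ex 405 nm, em 460/535 nm ratio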
# M1 ag confirm = confirmation of rat M1 muscarinic receptor agonists | shares compounds with M1 agonist | CHO-M1 cells, Fluo-4 calcium fluorescence, agonist mode; actives lie on both sides | fluorescence change (max-min) at 10 µM | 1,700 compounds, 19% hits;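 active = fluorescence change differs from the solvent-only DMSO control mean at a set confidence level in both duplicate runs; inconclusive = differs from solvent-only control mean in just one of two runs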;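 note: an EC20 dose of acetylcholine follows compound addition during the same imaging run; raw fluorescence intensity difference in instrument units with no normalization to controls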
# M4 agonist ctr = activates rat M4 receptor in counter-screen for M1 agonists. shares compounds with M1 agonist. AID 1741. fluorescence change (max-min) at 10 µM. CHO M4/Gqi5 cells, Fluo-4 calcium fluorescence, agonist mode; actives lie on both sides. 1,700 compounds, 9% hits;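 active = fluorescence change differing from the plate's solvent-only control wells at 99.7% confidence in both duplicates, whether higher or lower; inconclusive = differs from solvent controls in only one of two duplicates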
# Target sequence (P08485 whole entry, looked up): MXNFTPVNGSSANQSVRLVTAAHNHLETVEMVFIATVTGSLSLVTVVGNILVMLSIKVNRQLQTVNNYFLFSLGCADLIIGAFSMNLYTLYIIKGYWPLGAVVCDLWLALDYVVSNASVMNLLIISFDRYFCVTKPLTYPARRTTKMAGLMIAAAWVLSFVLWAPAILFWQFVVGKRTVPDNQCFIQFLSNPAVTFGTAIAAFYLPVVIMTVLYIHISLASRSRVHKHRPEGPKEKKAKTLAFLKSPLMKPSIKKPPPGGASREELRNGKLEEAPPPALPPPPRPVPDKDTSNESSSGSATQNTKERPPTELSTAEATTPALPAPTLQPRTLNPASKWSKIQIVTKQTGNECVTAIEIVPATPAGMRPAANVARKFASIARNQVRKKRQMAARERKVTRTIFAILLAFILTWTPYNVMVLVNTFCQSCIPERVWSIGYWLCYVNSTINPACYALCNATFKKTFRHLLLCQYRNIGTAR
# * marks the source's active call; other numbers are inactive results; ? = inconclusive; . = not tested or not shown.
SMILES,M1 antagonist,M1 agonist,D1 allo mod,S1P1 ag pot,S1P3 ag,M1 ag confirm,M4 agonist ctr
Cc1c(OC(=O)CNC(=O)OC(C)(C)C)ccc2c3c(c(=O)oc12)CCC3,-0.35,2.4*,1.9,-4,0,0.27,-23
CCCn1nc(C(=O)Nc2cccc(C(=O)OC)c2)c2ccccc2c1=O,-0.22,5.7*,-1.9,-31,0,-10,-45
O=C(NC12CC3CC(CC(C3)C1)C2)N1CCC(O)CC1,-0.017,0.43,0.084,-4,2,.,.
CCCc1[nH]nc2c1C(c1ccccc1OC)C(C#N)=C(N)O2 (centres undefined),-0.0041,0.29,1.3,-15,-1,.,.
COc1ccc(OC)c(N/C(C)=C/C(=O)c2ccc(C)o2)c1,0,5.9*,0.62,.,-1,?,-43
CCCSc1nnc(NC(=O)Nc2ccc(F)cc2)s1,-0.88,3.4*,.,27,-3,-7.2,-14
COc1ccc(CSc2nnc3n(C)c(=O)c4c5c(sc4n23)CCCC5)cc1,-1.3,-0.56,.,7,-2,.,.
O=[n+]1c2c(n([O-])c3cc(F)c(N4CCCC4)cc31)CCCC2,0.9,188*,-0.71,6,0,593*,561*
CC1(C)CC(=O)c2cc(OCC(=O)NCCCN3CCN(c4ccc(F)cc4)CC3)ccc2O1,-0.87,13*,-4.2*,-5,0,11,-55
COc1ccc(-n2c(Cc3cc(=O)[nH]c(=O)[nH]3)nnc2SCC(=O)N2CCCC2)cc1,0.15,3.5*,0.0032,-23,0,-8.3,-18
CCn1c(SCC(=O)Nc2cccc(C)c2)nc2c(c1=O)SC(C)C2 (centres undefined),0.12,1.3,2.1,5,-1,.,.
CCOCCn1c(N(C)Cc2ccccc2)nc2c1c(=O)[nH]c(=O)n2C,1,-0.098,.,.,.,.,.
CN(C)CCNC(=O)C12CC3(C)CC(C)(CC(C)(C3)C1)C2,-0.94,3.3*,.,11,-4,?,-70
CCn1c(N)c(C(=O)NCC2CCCO2)sc1=S (centres undefined),-0.083,6.7*,1.7,-9,-1,-7.8,-3.5
COc1ccc(-c2ccc(-c3noc(C4CCCCC4)n3)c(OC)n2)cc1,-1.1,3.9*,0.18,5,-1,-11,?
CC(C)(C)OC(=O)N1CC=C2C(C#N)=C(N)C(C#N)(C#N)C(c3cccs3)C2C1 (centres undefined),-0.78,4.7*,0.039,.,.,-8.3,?
O=C1c2oc3ccc(F)cc3c(=O)c2C(c2ccccc2)N1CC1CCCO1 (centres undefined),-0.24,0.22,.,-7,-1,.,.
CC(C(=O)Nc1ccc2c(c1)OCO2)N(c1ccc(Cl)cc1)S(C)(=O)=O (centres undefined),-0.62,0.2,0.24,.,-1,.,.
CCOc1ccccc1N1CCN(c2nc3ccccc3nc2C(C#N)C(=O)OC)CC1 (centres undefined),-1.1,7.7*,-4.3*,3,-4,?,-28
CC(=O)Nc1ccc(S(=O)(=O)Nc2nc3ccccc3nc2Sc2nncn2C)cc1,0.3,43*,0.33,.,.,55*,12
O=C(CN1CCN(C2CCCCC2)CC1)NCCC1=CCCCC1,-0.37,13*,0.35,12,0,94*,-46
CCCCCn1c(CCCNC(=O)CC)nc2ccccc21,1,-0.0079,-0.44,-5,-1,.,.
Cc1ccc(Cl)cc1NC(=O)CC(O)(C(F)(F)F)C(F)(F)F,-2.5*,11*,-4.2*,.,-2,16,-3.4
O=C(c1ccccc1F)N1CCN(Cc2cccc(Cl)c2)CC1,-0.42,-1.9,-0.68,3,-1,.,.
CCOC(=O)c1ccc(S(=O)(=O)n2c(CN3CCCCC3)nc3ccccc32)cc1,-0.46,0.28,2.1,-6,0,.,.
O=C1OCc2cc(NC(=O)C3COc4ccccc4O3)ccc21 (centres undefined),-0.24,-0.43,-0.0018,-12,-1,.,.
